High-throughput results: PubChem, several laboratories
Only some compounds are listed: those with a hit (about 1.5% of all), similar ones and a draw of the others.
CSN deneddyl inh: blocks human CSN-mediated cullin deneddylation; Q92905; inhibition, % at 12.5 µM; Purified CSN, SCF-Nedd8-OG deneddylation, fluorescence polarization; 0.38% of 360,000 active;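 active = pattern-corrected inhibition above about 35%, with an unprinted fluorescence ratio check between 0.5 and 1.5, limit read from the data, passing the limit was not always enough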;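 note: 0% = enzyme with substrate and 100% = substrate without enzyme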
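Assay system: purified human Csn5 enzyme expressed in HEK293T cells; measure: % inhibition; also added: SCFSkp2-Nedd8OG substrate at 10 nM final; technique: fluorescence polarization; times: reaction 90 min, room temperature; medium: Tris buffer pH 7.5, NaCl, DTT, Tween-20, trehalose, ovalbumin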
TPT1 inh: C. albicans TPT1 enzyme inhibition; recombinant caTPT1, FP RNA substrate dephosphorylation; AID 1962; 0.81% of 300,000 active; inhibition, % at 5 µM;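 active = inhibition above the mean of all tested compounds plus 3 SD, set per screening campaign, cut at about 24% in these data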;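 note: plate controls were DMSO alone for no effect and ferristatin control at 100 nM for full effect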
HNF4A DNA FP: change in binding of human HNF4 alpha to DNA; P41235; HNF4a-FITC DNA binding, fluorescence polarization, 1 h; activity change, % at 10 µM; 0.3% of 360,000 active; AID 1224865; in the data active = activity change above about 30%, passing the limit was not always enough
Rpn11 block: inhibitors of human proteasome Rpn11 | 0.59% of 360,000 active | human 26S proteasome, Ub4-pepOG fluorescence polarization; 20S core pre-blocked with epoxomicin | O00487 | inhibition, % at 20 µM;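 active = inhibition at 20 µM, scaled to each plate's controls, above about 33%, limit read from the data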
Rpn11 inh conf: Rpn11 inhibition confirmation, single concentration; shares compounds with Rpn11 block; purified human 26S proteasome, Ub4-pepOG fluorescence polarization; proteasome pretreated with epoxomicin; inhibition, % at 20 µM; 29% of 1,900 active; AID 602318
MMP-2 inh: blocks human MMP-2, flagging nonselective RPN11 hits. recombinant MMP-2, FRET peptide cleavage fluorescence. shares compounds with Rpn11 block. inhibition, % at 20 µM. 4% of 1,900 active;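 note: human MMP-2 activated beforehand with APMA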
Target sequence (P08253 whole entry, looked up): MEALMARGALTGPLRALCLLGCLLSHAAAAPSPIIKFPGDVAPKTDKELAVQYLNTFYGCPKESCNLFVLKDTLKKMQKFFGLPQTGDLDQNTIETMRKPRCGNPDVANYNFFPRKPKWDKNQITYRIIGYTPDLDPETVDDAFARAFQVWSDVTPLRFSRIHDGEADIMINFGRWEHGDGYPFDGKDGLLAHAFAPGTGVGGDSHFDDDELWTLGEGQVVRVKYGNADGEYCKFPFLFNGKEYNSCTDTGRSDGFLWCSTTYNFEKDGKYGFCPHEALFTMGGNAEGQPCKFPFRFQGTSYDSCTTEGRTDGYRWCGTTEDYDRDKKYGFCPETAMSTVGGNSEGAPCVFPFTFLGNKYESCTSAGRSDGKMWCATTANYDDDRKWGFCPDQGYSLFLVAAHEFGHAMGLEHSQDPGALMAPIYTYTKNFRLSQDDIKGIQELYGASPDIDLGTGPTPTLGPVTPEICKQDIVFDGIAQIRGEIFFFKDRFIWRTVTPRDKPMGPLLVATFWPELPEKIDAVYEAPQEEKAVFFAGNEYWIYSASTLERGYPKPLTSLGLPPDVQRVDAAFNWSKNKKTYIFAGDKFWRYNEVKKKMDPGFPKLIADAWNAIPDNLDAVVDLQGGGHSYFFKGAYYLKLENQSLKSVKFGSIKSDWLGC
Thrombin FP: thrombin (bovine) inhibition counter-screen | AID 602333 | inhibition, % at 20 µM | 13% of 1,900 active | shares compounds with Rpn11 block | bovine thrombin cleavage of Ub4-pepOG, fluorescence polarization;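 active = mean inhibition at least 40% at 20 µM, or signal 3 deviations below plate average, so some actives read negative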;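 note: plate controls were thrombin with DMSO for no effect and buffer wells lacking thrombin for full effect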
An asterisk follows results filed as active; nt = no result shown; + = active, no number. Cut-off read from the data, not from the text of the source, unless noted: active = inhibition above about 40%; inactive = the rest.

SMILES	CSN deneddyl inh	TPT1 inh	HNF4A DNA FP	Rpn11 block	Rpn11 inh conf	MMP-2 inh	Thrombin FP
O=C(O)CSc1ncnc2nc[nH]c12	1	2	4	168*	5	-26	-1
O=C1N/C(=N/Nc2ccccc2)S/C1=C\c1ccccc1	12	15	14	66*	28	37	15
CN(C)c1nc(C#N)nc(N2CCOCC2)n1	-1	-3	-2	-6	nt	nt	nt
NS(=O)(=O)c1cccc(NC(=O)Cn2cc(C(F)(F)F)cc(Cl)c2=O)c1	-3	-1	4	2	nt	nt	nt
C=CCNC(=O)c1cccc2c1C(=O)c1ccc(N3CCOCC3)cc1S2(=O)=O	17	nt	27	49*	30	-21	13
Cc1ccc(-c2nc(NC(=O)CSc3nnc4scc(-c5ccccc5)n34)ns2)cc1	37*	3	-3	60*	7	-30	-2
CCN(CC)S(=O)(=O)c1cc(C)ccc1SC	-8	1	1	28*	-3	-21	2
COc1cccc(N2CCN(Cc3nc4scc(-c5ccccc5)c4c(=O)[nH]3)CC2)c1	-5	5	9	53*	12	30	22
COc1ccc(/C=C2\Sc3ccc(C(=O)NCCN4CCCCCC4)cc3N(C)C2=O)cc1	8	-2	21	42*	40	-82	31
CCOc1ccccc1N1CCN(Cc2cccc(OC)c2O)CC1	0	-1	3	-6	nt	nt	nt
CCC1(O)CC2CN(CCc3c([nH]c4ccccc34)C(C(=O)OC)(c3cc4c(cc3OC)N(C=O)C3C(O)(C(=O)OC)C(OC(C)=O)C5(CC)C=CCN6CCC43C65)C2)C1 (centres undefined)	3	nt	7	7	nt	nt	nt
CC(Sc1ccccc1F)C(=O)Nc1ccc2c(c1)OCCO2 (centres undefined)	1	nt	0	2	nt	nt	nt
CC(=O)c1sc(NC(=O)CCCOc2ccc(Cl)cc2)nc1C	5	4	24	77*	12	14	-9
O=C(COc1ccc(/C=N/NC(=O)c2cc3ccccc3o2)cc1Cl)Nc1ccccc1	120*	0	45*	+	0	-62	-12
CC(=O)CSc1nsc(SCC(C)=O)c1C#N	15	11	5	46*	16	50*	15
CCCCC(=O)N(Cc1ccc(F)cc1)C1CCS(=O)(=O)C1 (centres undefined)	103	-1	1	36*	-15	-22	-9
Cc1nnn(-c2nonc2N)c1C(=O)NNC(=O)c1ccc(Cl)c(Cl)c1	-3	-1	-2	53*	0	0	4
COc1cccc(-c2csc(N3CCN(C(=S)Nc4cccc(Cl)c4)CC3)n2)c1	3	-4	4	35*	18	39	10
Nc1cc(=O)[nH]c(SCC(=O)N2N=C(c3ccc(Cl)cc3)CC2c2ccco2)n1 (centres undefined)	8	3	8	44*	3	-40	-6
COC(=O)c1sc2nc(CN3CCN(c4cccc(C(F)(F)F)c4)CC3)[nH]c(=O)c2c1C	14	11	22	62*	13	-17	18
CC(=O)Nc1ccc(NC(=O)CSc2ccc(-c3ccc(-n4ccnc4)cc3)nn2)cc1	9	0	4	5	nt	nt	nt
COC(=O)CS(=O)(=O)c1nnc([C@H](Cc2ccccc2)NC(=O)OC(C)(C)C)o1	6	2	-1	-2	nt	nt	nt
CCCc1c(C)[nH]c2ccc(C(=O)O)cc2c1=S	48*	nt	-68	98*	74*	11	-8
O=P1(NC2CCCC2)OCC2(CO1)COP(=O)(NC1CCCC1)OC2 (centres undefined)	-1	nt	6	-6	nt	nt	nt
O=C(Nc1nc2ccc(S(=O)(=O)N3CCCCC3)cc2s1)c1cccnc1	2	4	7	54*	6	-9	-2
SMILES	CSN deneddyl inh	TPT1 inh	HNF4A DNA FP	Rpn11 block	Rpn11 inh conf	MMP-2 inh	Thrombin FP
CCOc1ccc2nc(Nc3nc(CSc4nnnn4-c4ccccc4)cc(=O)[nH]3)nc(C)c2c1	9	2	18	38*	-3	-18	6
O=C(COC(=O)CCN1C(=O)/C(=C\C=C\c2ccccc2)SC1=S)Nc1ccc(Br)cc1	10	13	19	59*	23	-13	-32
CCCN(C(=O)c1cc(-c2ccco2)nc2ccccc12)c1c(N)n(Cc2ccccc2)c(=O)[nH]c1=O	11	-1	-9	-14	nt	nt	nt
CN(C(=O)COC(=O)c1ccc(F)c(S(=O)(=O)N2CCOCC2)c1)C1CCS(=O)(=O)C1 (centres undefined)	-2	-5	6	-3	nt	nt	nt
Cc1nc2ccc([N+](=O)[O-])cc2c(=O)n1Cc1ccccc1Br	3	3	5	-6	nt	nt	nt
COc1ccc(/C=N/NC(=O)c2nnn(-c3nonc3N)c2-c2cccc(OC)c2)cc1	-1	2	-3	2	nt	nt	nt
O=C(Cn1cnc2c(nnn2-c2ccccc2)c1=O)NCc1ccc(F)cc1	13	0	20	73*	61*	46*	-8
C#CCOCCOCCOCCNc1nc(N2CCN(C(=O)[C@H](CCCCN)n3cc([C@@H](N)CO)nn3)CC2)nc(N2CCN(C(=O)[C@H](CCCCN)n3cc([C@@H](N)CC(C)C)nn3)CC2)n1	-1	nt	10	-13	nt	nt	nt
Cc1cc(Nc2ccc([N+](=O)[O-])cc2)c2ccccc2n1	5	1	5	15	nt	nt	nt
Cn1c(/C=C/c2ccccc2)nc2ccccc2c1=O	1	-2	-3	-8	nt	nt	nt
O=C(Nc1ccc2c(c1)nc1n2CCOC1)C1CCCCC1	1	-5	0	+	0	-22	-9
CC(/C=C/c1ccc(N(C)C)cc1)=N/N=C1/NC(=O)CC(C(=O)Nc2ccc(Cl)cc2)S1 (centres undefined)	7	19	29	65*	89*	23	87*
Nc1ccc(C(=O)N/N=C/c2sc(N3CCOCC3)nc2-c2ccccc2)cc1	2	-3	-1	4	nt	nt	nt
CCOc1cc(/C=C(\C#N)C(=O)Nc2cccc(C(=O)O)c2)ccc1OCc1ccc(Br)cc1	22	-4	-5	107*	-11	-7	-4
CCOC(=O)c1c(NC(=S)Nc2ccccc2)sc2c1CCCCC2	1	1	2	6	nt	nt	nt
CCN1CC2=C(OC(N)=C(C#N)C2c2ccccc2)/C(=C\c2ccccc2)C1 (centres undefined)	-1	-4	-1	-15	nt	nt	nt
COc1ccc(CC(=O)N(Cc2ccccc2)c2ccc(C)cc2)cc1OC	-6	-1	2	-1	nt	nt	nt
Cc1cccc(CNC(=O)c2ccccc2N)c1	2	0	26	198*	-7	-5	-7
CCC(=O)N1CCc2cc(S(=O)(=O)N3CCc4ccccc4C3)ccc21	78*	-2	0	56*	8	6	11
